The record followed here is ChEMBL document CHEMBL1131378, “Synthesis and endectocidal activity of novel 1-(arylsulfonyl)-1-[(trifluoromethyl)sulfonyl]methane derivatives” (J Med Chem, 1998).

Where only a bound is given, the exact number is not on record here.

A short description of series [1]: Partition coefficient (logP) (HPLC). The series is classed as physicochemical. The settings on record: octanol/water. The procedure, abridged:
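Partition coefficient measured chromatographically.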

The subject of series [2] is Haemonchus contortus. Briefly: The compound was tested for % reduction of Haemonchus contortus worms in gerbils dosed at 25 mg/kg. The series is classed as functional. The essentials: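 Mongolian gerbils infected with H. contortus received one oral gavage at 25 mg/kg BW in DMSO/H2O. Untreated infected gerbils served as negative controls and levamisole-dosed gerbils as positive controls, three per group. Stomachs and contents were vortexed in saline, incubated at 35 °C for at least 1 h and stained with iodine. Worms were counted per gerbil and % reduction taken against the mean of infected untreated controls.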

Series [3] is filed under the species Rattus norvegicus. Briefly: Uncoupler concentration that reduced the respiratory control index by 50% of coupled rat liver mitochondria. The series is classed as functional.
A short description of series [4]: The pKa value in aqueous solution. The series is classed as physicochemical. The essentials:
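pKa measured in aqueous solution.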

Series [5] is described as follows: (§1) Number of days posttreated in which >90% mortality of ASF was seen following exposure of insects to serum from sheep treated with 10 mg/kg of BW of compound by single ir injection. The series is classed as functional. The procedure, abridged:
(§2)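 Parasitized sheep (two per compound) received a single intraruminal injection at 10 mg/kg BW in PEG 200. Blood was drawn daily for 14 days and left about 24 h to separate. Serum-soaked dental wicks were exposed to adult stable flies for 48 h, with mortality compared to a serum-only control. Days posttreatment giving >90% mortality were counted.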

In series [6] the test system is Stomoxys calcitrans. Briefly: Insecticidal property against Stomoxys calcitrans measured as lowest concentration in bovine serum vs adult stable fly giving > 90% mortality. The series is classed as functional. The procedure, abridged:
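Serum titrated with compound from 100 ppm downward was soaked into dental wicks and placed in dishes with 10 chilled adult stable flies. Kept about 48 h at about 25 °C and 75–85% humidity. Percent mortality was scored at 24 and 48 h against a wick with control serum only.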

The test system of series [7] is Haemonchus contortus. In words: Compound was tested for % reduction of Haemonchus contortus worms in sheep dosed at 10 mg/kg by single ir injection. The series is classed as functional. The procedure, abridged: (§3)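 Lambs with baseline fecal egg counts on days 26–28 postinoculation randomised to groups and held in individual metabolism crates. A single 10 mg/kg BW intraruminal dose was given in PEG 200. Fecal EPG was measured daily. Total H. contortus worm counts were used to calculate % reduction as (TWC control − TWC treated)/TWC control × 100, against untreated controls.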

Series [8] deals with Haemonchus contortus. Briefly: The compound was tested for % Reduction of Haemonchus contortus worms in sheep dosed at 10 mg/kg by single ir injection. The series is classed as functional. The procedure, abridged:
as §3

In series [9] the test system is Stomoxys calcitrans. The description is as §1. The series is classed as functional. The essentials: as §2

In general, logP refers to a log measure of how a compound divides between an organic and an aqueous phase. The term IC50 denotes the concentration needed to halve the response being measured. Low values mean inhibition by little substance, high ones a need for much substance. Broadly, the pKa is the negative logarithm of the acid dissociation constant. A lower pKa goes with a stronger acid or weaker base. On to `CC(S(=O)(=O)c1ccc(OC(F)(F)F)cc1)S(=O)(=O)C(F)(F)F` (stereo not drawn), for which, in [1], the logP came to 3. Besides, the Reduction in [2] and in series [7] was 100% throughout. The compound further displayed an IC50 in series [3] of 710 µM. This compound also displayed a pKa in series [4] of 6.2. The compound also yielded a Days in [5] of 6. In addition, in series [6], the ASF is recorded as 25 p.p.m.

Take `Cc1ccc(S(=O)(=O)CS(=O)(=O)C(F)(F)F)cc1`: the ASF in series [6] is over 100 p.p.m. Still for that read-out and setting: next, `O=S(=O)(CS(=O)(=O)C(F)(F)F)c1ccc(Cl)cc1Cl`: over 100 p.p.m; `CCC(S(=O)(=O)c1ccc(Cl)cc1)S(=O)(=O)C(F)(F)F` (stereo not drawn): 50 p.p.m. Same read-out and setting: next, `O=S(=O)(c1ccc(OC(F)(F)F)cc1)C(CSc1ccc(OC(F)(F)F)cc1)S(=O)(=O)C(F)(F)F` (stereo not drawn): 50 p.p.m; `CSC(S(=O)(=O)c1ccc(Cl)cc1)S(=O)(=O)C(F)(F)F` (stereo not drawn): over 100 p.p.m; `O=S(=O)(CS(=O)(=O)C(F)(F)F)c1cc(C(F)(F)F)cc(C(F)(F)F)c1`: 50 p.p.m. Compound `O=S(=O)(CS(=O)(=O)C(F)(F)F)c1ccc(Cl)c(Cl)c1` gave a logP in [1] of 1.7. Besides, the Reduction in [2] and in series [8] was 100% each time. For the same compound, the IC50 in series [3] came to 3990 µM. The pKa in series [4] is 4. In addition, the Days in series [9] is on record as 1. Further, in series [6], the ASF is given as over 100 p.p.m.

As to `O=S(=O)(c1ccc(OC(F)(F)F)cc1)C(CSc1ccc(F)cc1)S(=O)(=O)C(F)(F)F` (stereo not drawn), the Reduction in series [2] and in series [7] was 100% each time. Besides, in series [5], the Days is 6. Also, in [6], the ASF worked out at 50 p.p.m. With `O=S(=O)(CS(=O)(=O)C(F)(F)F)c1ccccc1`, the ASF in series [6] came to 50 p.p.m.

With `O=S(=O)(c1ccc(Cl)c(Cl)c1)C(Cc1ccc(C(F)(F)F)cc1)S(=O)(=O)C(F)(F)F` (stereo not drawn), in series [6], the ASF was found to be 100 p.p.m. The same measure, in the same setting: next, `O=S(=O)(CS(=O)(=O)C(F)(F)C(F)(F)C(F)(F)C(F)(F)F)c1ccc(OC(F)(F)F)cc1`: 25 p.p.m. Same read-out and setting: next, `O=S(=O)(CS(=O)(=O)C(F)(F)F)c1ccc(SC(F)(F)C(F)F)c(Cl)c1`: over 100 p.p.m. In the case of `O=S(=O)(CS(=O)(=O)C(F)(F)F)c1ccc(NS(=O)(=O)C(F)(F)F)cc1`, in series [6], the ASF is on record as 100 p.p.m. Turning to `CC(C)(C)c1ccc(S(=O)(=O)CS(=O)(=O)C(F)(F)F)cc1`, the logP in [1] was found to be 2.4. The compound further came in with an IC50 in series [3] of 2800 µM. Also, the pKa in series [4] is 5.1. The ASF in series [6] was over 100 p.p.m.

Regarding `O=S(=O)(CS(=O)(=O)C(F)(F)F)c1ccc(F)cc1`, the logP in series [1] came out at 1.3. In addition, in series [3], the IC50 turned out to be 3150 µM. In addition, in series [4], the pKa was 4.6. Besides, in series [6], the ASF is 100 p.p.m. In the case of `O=S(=O)(CS(=O)(=O)C(F)(F)F)c1ccc(OC(F)(F)F)cc1`, the log partition coefficient (logP) in series [1] amounted to 2.2. Besides, the Reduction in series [2] and in series [7] was 100% throughout. For the same compound, in series [3], the midpoint of inhibition, the IC50, lay at 2950 µM. The compound further displayed a pKa in series [4] of 4.1. This compound yielded a Days in [5] of 10. In addition, the ASF in series [6] worked out at 25 p.p.m. For the compound `FC(F)(F)Oc1ccc(SCSC(F)(F)F)cc1`, the ASF in series [6] is over 100 p.p.m. On the same count and under the same terms, the value for `CC(S(=O)(=O)c1ccc(Cl)c(Cl)c1)S(=O)(=O)C(F)(F)F` (stereo not drawn) was 25 p.p.m. With `O=S(=O)(CS(=O)(=O)C(F)(F)F)c1cccc(C(F)(F)F)c1`, in [6], the ASF is over 100 p.p.m. Same read-out and setting: next, `O=S(=O)(CS(=O)(=O)C(F)(F)F)c1ccc(SC(F)(F)C(F)F)cc1`: over 100 p.p.m; `O=S(=O)(CS(=O)(=O)C(F)(F)F)c1ccc(F)c(Cl)c1`: 100 p.p.m; `O=S(=O)(c1ccc(OC(F)(F)F)cc1)C(CSc1cccc(F)c1)S(=O)(=O)C(F)(F)F` (stereo not drawn): 50 p.p.m. Turning to `O=S(=O)(CS(=O)(=O)C(F)(F)F)c1ccc(Cl)cc1`, the logP in series [1] was found to be 1.9. The Reduction in series [2] and in series [8] was 100% in each case. The compound further came in with an IC50 in [3] of 4000 µM. Also, in [4], the pKa came to 4.4. The Days in series [9] came out at 3. For the same compound, in series [6], the ASF is recorded as 50 p.p.m. Compound `O=S(=O)(CS(=O)(=O)C(F)(F)F)c1ccc(C(F)(F)F)cc1` yielded a logP in series [1] of 1. The Reduction in series [2] and in [7] was 100% each time. For the same compound, in series [3], it took 5400 µM to reach half-maximal inhibition (IC50). The compound further gave a pKa in series [4] of 4. This compound came in with a Days in [5] of 0. The ASF in [6] was found to be 50 p.p.m. `CC(C)(C)Sc1ccc(S(=O)(=O)CS(=O)(=O)C(F)(F)F)cc1`: the ASF in [6] is over 100 p.p.m. Turning to `O=S(=O)(CS(=O)(=O)C(F)(F)F)c1ccc(O)cc1`, in series [6], the ASF is recorded as over 100 p.p.m. Still for that read-out and setting: the value for `O=S(=O)(CS(=O)(=O)C(F)(F)F)c1c(Cl)cccc1Cl` was over 100 p.p.m. Same read-out and setting: next, `CS(=O)(=O)Oc1ccc(S(=O)(=O)CS(=O)(=O)C(F)(F)F)cc1`: over 100 p.p.m; `O=[N+]([O-])c1ccc(S(=O)(=O)CS(=O)(=O)C(F)(F)F)cc1`: over 100 p.p.m. As to `O=S(=O)(CS(=O)(=O)C(F)(F)F)c1ccc(OS(=O)(=O)C(F)(F)F)cc1`, the ASF in series [6] was 100 p.p.m. On the same count and under the same terms, next, `N#Cc1ccc(S(=O)(=O)CS(=O)(=O)C(F)(F)F)cc1`: over 100 p.p.m; `COc1ccc(S(=O)(=O)CS(=O)(=O)C(F)(F)F)cc1`: over 100 p.p.m; `O=S(=O)(c1ccc(OC(F)(F)F)cc1)C(CSc1ccc(Cl)cc1)S(=O)(=O)C(F)(F)F` (stereo not drawn): 50 p.p.m.

On to `O=S(=O)(CS(=O)(=O)C(F)(F)F)c1ccc(Br)cc1`, for which the ASF in [6] was found to be 25 p.p.m. Take `O=S(=O)(c1ccc(Cl)cc1)C(Cc1ccccc1)S(=O)(=O)C(F)(F)F` (stereo not drawn): in series [6], the ASF was over 100 p.p.m.

For `CC(S(=O)(=O)c1ccc(Cl)cc1)S(=O)(=O)C(F)(F)F` (stereo not drawn), the ASF in [6] was found to be 50 p.p.m.

Consider `O=S(=O)(c1ccc(OC(F)(F)F)cc1)C(Cl)(Cl)S(=O)(=O)C(F)(F)F`, for which the ASF in series [6] is recorded as over 100 p.p.m. Same read-out and setting: next, `O=S(=O)(CS(=O)(=O)C(F)(F)F)c1ccccc1Cl`: over 100 p.p.m; `O=S(=O)(CS(=O)(=O)C(F)(F)F)c1ccc(OC(F)(F)C(F)F)cc1`: 25 p.p.m. In series [1], `O=[N+]([O-])c1ccc(O)c([N+](=O)[O-])c1` [2,4-DINITROPHENOL] gave a logP of 1.5. This compound also had an IC50 in [3] of 1000 µM. For the same compound, the pKa in series [4] is 4.6. Compound `Cc1cc(C(C#N)c2ccc(Cl)cc2)c(Cl)cc1NC(=O)c1cc(I)cc(I)c1O` (stereo not drawn) [CLOSANTEL] registered an IC50 in series [3] of 927 µM.
